Measurements: ChEMBL document CHEMBL4340529, “Selective degradation of CDK6 by a palbociclib based PROTAC” (Bioorg Med Chem Lett, 2019)
Values belong to the compound of their own block, whether it stands above or below them. The source made the active and inactive calls. The calls are words filed in the database; no cut-off is given here.

What was measured:
[1] = target: T1, Protein cereblon/Cyclin-dependent kinase 6 (Homo sapiens) (UniProt Q00534+Q96SW2); assay: Induction of CRBN-mediated CDK6 degradation in human MIAPaCa2 cells at 0.5 uM measured after 4 hrs by western blot analysis; format: cell-based
T1 sequence (Q00534 whole entry, looked up): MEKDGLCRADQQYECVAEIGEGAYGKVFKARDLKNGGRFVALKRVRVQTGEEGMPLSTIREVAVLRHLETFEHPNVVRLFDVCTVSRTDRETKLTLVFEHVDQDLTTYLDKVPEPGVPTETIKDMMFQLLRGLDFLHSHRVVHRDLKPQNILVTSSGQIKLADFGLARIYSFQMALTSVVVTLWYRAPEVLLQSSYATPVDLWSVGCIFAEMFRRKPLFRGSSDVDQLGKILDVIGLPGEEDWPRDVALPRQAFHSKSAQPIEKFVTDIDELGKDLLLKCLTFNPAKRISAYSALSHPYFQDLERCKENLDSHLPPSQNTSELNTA
T1 sequence (Q96SW2 whole entry, looked up): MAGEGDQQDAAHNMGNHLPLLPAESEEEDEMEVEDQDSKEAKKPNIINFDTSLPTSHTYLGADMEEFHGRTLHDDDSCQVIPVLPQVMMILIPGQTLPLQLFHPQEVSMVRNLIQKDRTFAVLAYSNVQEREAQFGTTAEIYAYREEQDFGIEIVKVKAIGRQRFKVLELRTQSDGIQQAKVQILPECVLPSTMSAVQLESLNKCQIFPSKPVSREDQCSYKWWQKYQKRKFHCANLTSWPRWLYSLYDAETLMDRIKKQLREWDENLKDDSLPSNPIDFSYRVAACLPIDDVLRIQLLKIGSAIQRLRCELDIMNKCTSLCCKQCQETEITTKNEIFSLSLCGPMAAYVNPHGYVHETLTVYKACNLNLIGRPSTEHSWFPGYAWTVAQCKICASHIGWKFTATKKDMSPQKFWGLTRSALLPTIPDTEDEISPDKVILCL
How it was run: (§1)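 MiaPaCa2 cells treated with degrader analogs at 0.5 μM for 4 h; lysates analysed by Western blot for CDK4, CDK6 and RB.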

[2] = target: T2, Protein cereblon/Cyclin-dependent kinase 4 (Homo sapiens) (UniProt P11802+Q96SW2); assay: Induction of CRBN-mediated CDK4 degradation in human MIAPaCa2 cells at 0.5 uM measured after 4 hrs by western blot analysis; format: cell-based; how it was run: as §1
T2 sequence (P11802 2-303 limits assumed): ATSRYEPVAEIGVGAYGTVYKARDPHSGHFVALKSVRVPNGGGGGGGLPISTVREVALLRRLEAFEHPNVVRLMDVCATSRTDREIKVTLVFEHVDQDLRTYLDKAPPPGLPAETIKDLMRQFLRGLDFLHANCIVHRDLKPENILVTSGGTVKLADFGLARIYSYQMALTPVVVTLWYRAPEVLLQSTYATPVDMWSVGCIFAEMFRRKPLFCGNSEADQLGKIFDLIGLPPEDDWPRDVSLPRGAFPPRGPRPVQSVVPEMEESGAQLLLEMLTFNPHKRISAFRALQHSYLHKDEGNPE
T2 sequence (Q96SW2 whole entry partner): as the sequence (Q96SW2 whole entry, looked up) above

[3] = target: Protein cereblon/Cyclin-dependent kinase 2 (Homo sapiens) (UniProt P24941+Q96SW2); assay: Induction of CRBN-mediated CDK2 degradation in human MIAPaCa2 cells at 0.5 uM measured after 24 hrs by western blot analysis; format: cell-based
How it was run: (§2)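 MiaPaCa2 cells exposed to 0.5 μM of each degrader analog for 24 h; lysates immunoblotted for CDK2, CDK5, CDK7 and CDK9 within a kinase panel.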

[4] = target: Protein cereblon/Cyclin-dependent kinase 5 (Homo sapiens) (UniProt Q00535+Q96SW2); assay: Induction of CRBN-mediated CDK5 degradation in human MIAPaCa2 cells at 0.5 uM measured after 24 hrs by western blot analysis; format: cell-based; how it was run: as §2
Chain of Protein cereblon/Cyclin-dependent kinase 5 (Homo sapiens) (Q00535 whole entry, looked up): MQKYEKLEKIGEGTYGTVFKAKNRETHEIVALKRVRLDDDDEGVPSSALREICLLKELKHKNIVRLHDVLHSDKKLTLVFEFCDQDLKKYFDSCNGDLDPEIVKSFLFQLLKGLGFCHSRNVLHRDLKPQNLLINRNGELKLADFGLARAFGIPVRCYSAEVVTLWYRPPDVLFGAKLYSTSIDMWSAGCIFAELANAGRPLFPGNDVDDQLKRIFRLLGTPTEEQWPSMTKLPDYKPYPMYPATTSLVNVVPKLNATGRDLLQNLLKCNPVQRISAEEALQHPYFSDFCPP
Chain of Protein cereblon/Cyclin-dependent kinase 5 (Homo sapiens) (Q96SW2 whole entry, looked up): as the sequence (Q96SW2 whole entry, looked up) above

[5] = target: Protein cereblon/Cyclin-dependent kinase 7 (Homo sapiens) (UniProt P50613+Q96SW2); assay: Induction of CRBN-mediated CDK7 degradation in human MIAPaCa2 cells at 0.5 uM measured after 24 hrs by western blot analysis; format: cell-based; how it was run: as §2
Chain of Protein cereblon/Cyclin-dependent kinase 7 (Homo sapiens) (P50613 whole entry, looked up): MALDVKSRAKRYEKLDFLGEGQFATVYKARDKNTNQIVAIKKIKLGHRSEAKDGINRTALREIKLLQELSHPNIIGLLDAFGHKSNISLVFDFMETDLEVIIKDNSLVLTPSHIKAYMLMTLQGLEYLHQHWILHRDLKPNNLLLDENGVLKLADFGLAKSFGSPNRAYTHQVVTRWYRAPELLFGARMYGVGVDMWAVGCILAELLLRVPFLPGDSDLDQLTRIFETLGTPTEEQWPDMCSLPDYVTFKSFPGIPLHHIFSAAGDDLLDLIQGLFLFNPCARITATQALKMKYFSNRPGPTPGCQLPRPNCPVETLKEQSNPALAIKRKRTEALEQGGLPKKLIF
Chain of Protein cereblon/Cyclin-dependent kinase 7 (Homo sapiens) (Q96SW2 whole entry, looked up): as the sequence (Q96SW2 whole entry, looked up) above

[6] = target: Protein cereblon/Cyclin-dependent kinase 9 (Homo sapiens) (UniProt P50750+Q96SW2); assay: Induction of CRBN-mediated CDK9 degradation in human MIAPaCa2 cells at 0.5 uM measured after 24 hrs by western blot analysis; format: cell-based; how it was run: as §2
Chain of Protein cereblon/Cyclin-dependent kinase 9 (Homo sapiens) (P50750 whole entry, looked up): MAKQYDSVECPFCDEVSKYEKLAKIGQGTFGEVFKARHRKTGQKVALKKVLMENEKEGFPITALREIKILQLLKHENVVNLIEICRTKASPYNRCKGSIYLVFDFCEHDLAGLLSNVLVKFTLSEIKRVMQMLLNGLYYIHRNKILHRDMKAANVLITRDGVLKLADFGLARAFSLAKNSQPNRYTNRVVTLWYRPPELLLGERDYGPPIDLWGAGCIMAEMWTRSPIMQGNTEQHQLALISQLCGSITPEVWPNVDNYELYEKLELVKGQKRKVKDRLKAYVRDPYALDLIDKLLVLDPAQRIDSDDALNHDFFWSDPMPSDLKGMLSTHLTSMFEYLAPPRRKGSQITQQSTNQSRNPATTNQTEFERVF
Chain of Protein cereblon/Cyclin-dependent kinase 9 (Homo sapiens) (Q96SW2 whole entry, looked up): as the sequence (Q96SW2 whole entry, looked up) above

[7] = target: Protein cereblon/Retinoblastoma-associated protein (Homo sapiens) (UniProt P06400+Q96SW2); assay: Induction of CRBN-mediated RB degradation in human MIAPaCa2 cells at 0.5 uM measured after 4 hrs by western blot analysis; format: cell-based; how it was run: as §1
Chain of Protein cereblon/Retinoblastoma-associated protein (Homo sapiens) (P06400 whole entry, looked up): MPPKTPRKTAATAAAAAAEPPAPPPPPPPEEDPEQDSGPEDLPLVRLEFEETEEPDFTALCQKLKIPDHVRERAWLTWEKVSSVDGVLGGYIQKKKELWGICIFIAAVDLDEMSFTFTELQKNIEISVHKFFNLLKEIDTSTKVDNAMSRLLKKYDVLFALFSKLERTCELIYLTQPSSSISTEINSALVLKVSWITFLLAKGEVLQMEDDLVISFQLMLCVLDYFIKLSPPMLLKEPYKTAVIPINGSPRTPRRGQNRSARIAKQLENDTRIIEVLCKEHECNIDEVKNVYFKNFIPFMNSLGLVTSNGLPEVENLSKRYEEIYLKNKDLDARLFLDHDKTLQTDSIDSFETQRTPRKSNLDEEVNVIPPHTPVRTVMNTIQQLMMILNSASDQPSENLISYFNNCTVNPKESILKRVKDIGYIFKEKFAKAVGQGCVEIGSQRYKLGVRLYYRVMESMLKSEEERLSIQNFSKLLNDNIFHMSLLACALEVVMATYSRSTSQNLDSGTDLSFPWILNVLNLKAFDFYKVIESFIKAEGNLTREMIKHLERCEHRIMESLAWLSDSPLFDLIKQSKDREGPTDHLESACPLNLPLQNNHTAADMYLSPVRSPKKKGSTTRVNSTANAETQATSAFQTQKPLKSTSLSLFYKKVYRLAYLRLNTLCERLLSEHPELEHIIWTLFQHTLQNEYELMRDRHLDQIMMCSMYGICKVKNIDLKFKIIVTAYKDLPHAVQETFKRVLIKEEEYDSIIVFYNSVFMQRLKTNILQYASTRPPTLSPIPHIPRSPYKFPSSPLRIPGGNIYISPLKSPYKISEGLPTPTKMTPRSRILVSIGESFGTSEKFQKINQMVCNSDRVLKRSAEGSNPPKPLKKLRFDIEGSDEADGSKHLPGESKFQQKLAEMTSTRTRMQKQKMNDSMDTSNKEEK
Chain of Protein cereblon/Retinoblastoma-associated protein (Homo sapiens) (Q96SW2 whole entry, looked up): as the sequence (Q96SW2 whole entry, looked up) above

[8] = target: Protein cereblon/Cyclin-dependent kinase 6/G1/S-specific cyclin-D3 (Homo sapiens) (UniProt P30281+Q00534+Q96SW2); assay: Induction of CRBN-mediated CDK6/cyclin D3 (unknown origin) degradation; format: protein assay
Chain of Protein cereblon/Cyclin-dependent kinase 6/G1/S-specific cyclin-D3 (Homo sapiens) (P30281 whole entry, looked up): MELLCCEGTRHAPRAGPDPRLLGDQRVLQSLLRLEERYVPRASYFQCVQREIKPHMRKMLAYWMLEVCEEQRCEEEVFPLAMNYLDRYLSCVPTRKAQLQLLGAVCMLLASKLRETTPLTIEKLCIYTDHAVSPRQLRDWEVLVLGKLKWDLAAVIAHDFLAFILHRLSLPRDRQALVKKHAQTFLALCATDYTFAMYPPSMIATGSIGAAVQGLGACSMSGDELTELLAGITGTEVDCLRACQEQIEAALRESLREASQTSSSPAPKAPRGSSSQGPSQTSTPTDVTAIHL
Chain of Protein cereblon/Cyclin-dependent kinase 6/G1/S-specific cyclin-D3 (Homo sapiens) (Q00534 whole entry, looked up): as the sequence (Q00534 whole entry, looked up) above
Chain of Protein cereblon/Cyclin-dependent kinase 6/G1/S-specific cyclin-D3 (Homo sapiens) (Q96SW2 whole entry, looked up): as the sequence (Q96SW2 whole entry, looked up) above

[9] = target: T1, Protein cereblon/Cyclin-dependent kinase 6 (Homo sapiens); assay: Induction of CRBN-mediated CDK6 degradation in human MIAPaCa2 cells at 0.15 to 5 uM measured after 4 hrs by Western blot analysis; format: cell-based
[10] = target: T1, Protein cereblon/Cyclin-dependent kinase 6 (Homo sapiens); assay: Induction of CRBN-mediated CDK6 degradation in human MIAPaCa2 cells at 0.1 uM measured after 4 hrs by Western blot analysis; format: cell-based
How it was run: (§3)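 Dose-response in MiaPaCa2 cells: graded degrader concentrations for 4 h and for 24 h; CDK4 and CDK6 read by immunoblot.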

[11] = target: T1, Protein cereblon/Cyclin-dependent kinase 6 (Homo sapiens); assay: Induction of CRBN-mediated CDK6 degradation in human MIAPaCa2 cells at 0.1 uM measured after 24 hrs by western blot analysis; format: cell-based; how it was run: as §3
[12] = target: T2, Protein cereblon/Cyclin-dependent kinase 4 (Homo sapiens); assay: Induction of CRBN-mediated CDK4 degradation in human MIAPaCa2 cells at 0.1 uM measured after 4 hrs by western blot analysis; format: cell-based; how it was run: as §3
[13] = target: T2, Protein cereblon/Cyclin-dependent kinase 4 (Homo sapiens); assay: Induction of CRBN-mediated CDK4 degradation in human MIAPaCa2 cells at 0.1 uM measured after 24 hrs by western blot analysis; format: cell-based; how it was run: as §3
[14] = target: T1, Protein cereblon/Cyclin-dependent kinase 6 (Homo sapiens); assay: Induction of CRBN-mediated CDK6 degradation in human HPNE cells at 0.1 uM measured after 4 hrs by Western blot analysis; format: cell-based
How it was run: (§4)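 HPNE cells given a range of degrader concentrations and harvested at 4 h and at 24 h; CDK4 and CDK6 levels read by Western blot.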

[15] = target: T1, Protein cereblon/Cyclin-dependent kinase 6 (Homo sapiens); assay: Induction of CRBN-mediated CDK6 degradation in human HPNE cells at 0.1 uM measured after 24 hrs by western blot analysis; format: cell-based; how it was run: as §4
[16] = target: T2, Protein cereblon/Cyclin-dependent kinase 4 (Homo sapiens); assay: Induction of CRBN-mediated CDK4 degradation in human HPNE cells at 0.1 uM measured after 4 hrs by western blot analysis; format: cell-based; how it was run: as §4
[17] = target: T2, Protein cereblon/Cyclin-dependent kinase 4 (Homo sapiens); assay: Induction of CRBN-mediated CDK4 degradation in human HPNE cells at 0.1 uM measured after 24 hrs by western blot analysis; format: cell-based; how it was run: as §4
[18] = target: T1, Protein cereblon/Cyclin-dependent kinase 6 (Homo sapiens); assay: Induction of CRBN-mediated CDK6 degradation in human MIAPaCa2 cells at 5 to 10 uM measured after 4 hrs by western blot analysis; format: cell-based
[19] = target: T1, Protein cereblon/Cyclin-dependent kinase 6 (Homo sapiens); assay: Induction of CRBN-mediated CDK6 degradation in human HPNE cells at 5 to 10 uM measured after 4 hrs by Western blot analysis; format: cell-based
[20] = target: T1, Protein cereblon/Cyclin-dependent kinase 6 (Homo sapiens); assay: Induction of CRBN-mediated CDK6 degradation in human MIAPaCa2 cells at 500 nM by Western blot analysis; format: cell-based; conditions: TDE = time-dependent effect
[21] = target: T1, Protein cereblon/Cyclin-dependent kinase 6 (Homo sapiens); assay: Induction of CRBN-mediated CDK6 degradation in human HPNE cells at 500 nM by Western blot analysis; format: cell-based; conditions: TDE = time-dependent effect
[22] = target: T1, Protein cereblon/Cyclin-dependent kinase 6 (Homo sapiens); assay: Induction of CRBN-mediated CDK6 degradation in human MIAPaCa2 cells at 1 uM measured after 24 hrs by western blot analysis; format: cell-based
[23] = target: T1, Protein cereblon/Cyclin-dependent kinase 6 (Homo sapiens); assay: Induction of CRBN-mediated CDK6 degradation in human MIAPaCa2 cells at 1 uM measured after 24 hrs in presence of palbociclib by western blot analysis; format: cell-based
How it was run: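 Competition test: MiaPaCa2 cells incubated 24 h with palbociclib 10 µM, degrader 1 µM, or both together; lysates probed for CDK4 and CDK6 by Western blot.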

[24] = target: T1, Protein cereblon/Cyclin-dependent kinase 6 (Homo sapiens); assay: Induction of CRBN-mediated CDK6 degradation in human MIAPaCa2 cells at 1 uM measured after 24 hrs in presence of pomalidomide by Western blot analysis; format: cell-based
How it was run: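 CRBN-ligand competition in MiaPaCa2 cells: pomalidomide 0.1–10 µM given alone or with degrader 1 µM for 24 h; lysates immunoblotted for CDK6.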

[25] = target: T1, Protein cereblon/Cyclin-dependent kinase 6 (Homo sapiens); assay: Induction of CRBN-mediated CDK6 degradation in human MIAPaCa2 cells at 1 uM measured after 8 hrs in presence of proteasome inhibitor MG132 by Western blot analysis; format: cell-based
[26] = Induction of CRBN-mediated CDK4/cyclin D1 (unknown origin) degradation; conditions: Homo sapiens

Structure (SMILES): CC(=O)c1c(C)c2cnc(Nc3ccc(N4CCN(CCOCCOCCOc5cccc6c5C(=O)N(C5CCC(=O)NC5=O)C6=O)CC4)cn3)nc2n(C2CCCC2)c1=O (stereo not drawn)
- Activity [1]: Active
- Activity [2]: Active

Structure (SMILES): CC(=O)c1c(C)c2cnc(Nc3ccc(N4CCN(CCCCCC(=O)Nc5cccc6c5C(=O)N(C5CCC(=O)NC5=O)C6=O)CC4)cn3)nc2n(C2CCCC2)c1=O (stereo not drawn)
- Activity [1]: Active
- Activity [2]: Active

More lines, now with the values ahead:

- Activity [1]: Active
Structure (SMILES): CC(=O)c1c(C)c2cnc(Nc3ccc(N4CCN(CC(=O)NCCCCCCCCNc5cccc6c5C(=O)N(C5CCC(=O)NC5=O)C6=O)CC4)cn3)nc2n(C2CCCC2)c1=O (stereo not drawn)

- Activity [1]: Active
- Activity [2]: inactive
- Activity [3]: inactive
- Activity [4]: inactive
- Activity [5]: inactive
- Activity [6]: inactive
- Activity [7]: inactive
- Activity [8]: 6.61 nM
- Activity [9]: Active
- Activity [10]: Active
- Activity [11]: Active
- Activity [12]: inactive
- Activity [13]: inactive
- Activity [14]: Active
- Activity [15]: Active
- Activity [16]: inactive
- Activity [17]: inactive
- Activity [18]: Active
- Activity [19]: Active
- Activity [20]: Tde
- Activity [21]: Tde
- Activity [22]: Active
- Activity [23]: inactive
- Activity [24]: inactive
- Activity [25]: inactive
- Activity [26]: < 1.5 nM
Structure (SMILES): CC(=O)c1c(C)c2cnc(Nc3ccc(N4CCN(CC(=O)NCCCOCCOCCOCCCNc5cccc6c5C(=O)N(C5CCC(=O)NC5=O)C6=O)CC4)cn3)nc2n(C2CCCC2)c1=O (stereo not drawn)

- Activity [1]: Active
- Activity [2]: Active
Structure (SMILES): CC(=O)c1c(C)c2cnc(Nc3ccc(N4CCN(CC(=O)NCCCCNc5cccc6c5C(=O)N(C5CCC(=O)NC5=O)C6=O)CC4)cn3)nc2n(C2CCCC2)c1=O (stereo not drawn)
